Experimental data: ChEMBL document CHEMBL1649420, “Identifying chelators for metalloprotein inhibitors using a fragment-based approach” (J Med Chem, 2011)

Tests used:
[1] = biological target: T1, Polyunsaturated fatty acid 5-lipoxygenase (Homo sapiens) (UniProt P09917); test: Inhibition of human recombinant 5-lipoxygenase at 1 mM after 10 mins by fluorescence assay
T1 sequence (whole entry): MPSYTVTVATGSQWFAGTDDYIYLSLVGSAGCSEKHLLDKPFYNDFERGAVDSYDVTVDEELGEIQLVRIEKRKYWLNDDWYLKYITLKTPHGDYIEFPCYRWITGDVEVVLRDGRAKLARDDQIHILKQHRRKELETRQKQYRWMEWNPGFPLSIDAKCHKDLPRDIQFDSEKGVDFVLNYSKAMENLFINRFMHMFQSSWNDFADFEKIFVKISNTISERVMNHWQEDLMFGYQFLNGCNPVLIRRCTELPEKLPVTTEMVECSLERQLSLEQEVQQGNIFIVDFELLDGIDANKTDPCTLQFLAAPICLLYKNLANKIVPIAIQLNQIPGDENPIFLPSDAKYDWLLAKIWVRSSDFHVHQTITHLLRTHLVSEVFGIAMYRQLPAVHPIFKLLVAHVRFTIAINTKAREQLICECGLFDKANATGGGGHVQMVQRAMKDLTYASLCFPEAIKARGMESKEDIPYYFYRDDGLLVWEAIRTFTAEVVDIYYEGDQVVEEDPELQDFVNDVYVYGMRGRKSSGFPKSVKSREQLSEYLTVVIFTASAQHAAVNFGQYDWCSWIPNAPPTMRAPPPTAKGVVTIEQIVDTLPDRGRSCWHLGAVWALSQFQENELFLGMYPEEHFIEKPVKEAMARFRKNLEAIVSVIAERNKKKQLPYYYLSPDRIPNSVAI

[2] = biological target: T2, Tyrosinase (Agaricus bisporus) (UniProt O42713); conditions: at 1 mM;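 also: inhibition measured at 10 min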
T2 sequence (whole entry): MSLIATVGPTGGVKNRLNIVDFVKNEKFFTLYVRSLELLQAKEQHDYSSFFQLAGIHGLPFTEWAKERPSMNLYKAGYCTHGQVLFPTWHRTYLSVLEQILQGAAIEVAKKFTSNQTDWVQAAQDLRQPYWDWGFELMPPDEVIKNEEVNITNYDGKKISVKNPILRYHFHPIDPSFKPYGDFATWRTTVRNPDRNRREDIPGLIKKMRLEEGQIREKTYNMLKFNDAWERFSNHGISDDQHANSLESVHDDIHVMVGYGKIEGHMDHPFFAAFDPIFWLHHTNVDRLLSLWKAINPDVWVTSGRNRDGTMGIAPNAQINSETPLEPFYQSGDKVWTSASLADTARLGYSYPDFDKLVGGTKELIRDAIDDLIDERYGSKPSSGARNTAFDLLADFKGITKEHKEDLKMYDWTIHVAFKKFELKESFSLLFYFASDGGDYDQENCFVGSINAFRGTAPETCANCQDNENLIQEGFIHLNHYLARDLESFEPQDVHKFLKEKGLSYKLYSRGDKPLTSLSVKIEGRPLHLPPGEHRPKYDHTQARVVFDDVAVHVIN

[3] = biological target: 72 kDa type IV collagenase (Homo sapiens, UniProt P08253); test: Inhibition of human recombinant MMP2 after 30 mins
Procedure, shortened: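 Enzyme (1.16 U) preincubated 30 min at 37 °C with fragment in 50 mM HEPES, 10 mM CaCl2, 0.05% Brij-35, pH 7.5. Fluorogenic Mca peptide substrate (4 μM final) then added. Rate of fluorescence increase compared with no-inhibitor control (100%). Single-point 25 μM final for the 8-hydroxyquinoline sublibrary. IC50 fitted to dose-response curves from serial dilutions of DMSO stocks.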

Sequence of 72 kDa type IV collagenase (P08253 whole entry, the tested form may be a part): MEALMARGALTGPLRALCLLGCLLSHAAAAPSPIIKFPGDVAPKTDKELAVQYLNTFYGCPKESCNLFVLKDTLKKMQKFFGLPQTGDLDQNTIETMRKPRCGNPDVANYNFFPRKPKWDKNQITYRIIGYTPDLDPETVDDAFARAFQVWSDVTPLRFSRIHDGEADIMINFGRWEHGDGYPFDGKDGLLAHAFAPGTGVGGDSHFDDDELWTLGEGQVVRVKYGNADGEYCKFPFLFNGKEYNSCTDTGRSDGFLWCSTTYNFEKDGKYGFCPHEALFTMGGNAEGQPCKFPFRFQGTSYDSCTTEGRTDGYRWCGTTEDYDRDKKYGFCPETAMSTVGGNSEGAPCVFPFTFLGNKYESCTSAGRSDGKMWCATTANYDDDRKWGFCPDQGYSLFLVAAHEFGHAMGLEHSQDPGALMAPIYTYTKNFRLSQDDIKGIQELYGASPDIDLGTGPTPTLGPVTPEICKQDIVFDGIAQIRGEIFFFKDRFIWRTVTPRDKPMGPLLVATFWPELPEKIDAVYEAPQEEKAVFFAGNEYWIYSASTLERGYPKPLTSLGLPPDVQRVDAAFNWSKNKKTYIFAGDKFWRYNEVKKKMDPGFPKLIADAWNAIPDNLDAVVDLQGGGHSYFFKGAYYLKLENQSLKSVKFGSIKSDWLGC

O=c1cc(CCl)occ1O
inhibition [1]: 87%
inhibition [2]: 94%

CC(=O)C(C)C(C)=O
inhibition [1]: 64%
inhibition [2]: 67%

Cc1ccc(O)c(C(=O)O)c1
inhibition [1]: 17%
inhibition [2]: 98%

O=C(O)c1cccc(C(=O)O)n1
inhibition [1]: 31%
inhibition [2]: 99%

c1ccc(CNCc2ccccn2)nc1
inhibition [1]: 29%
inhibition [2]: 69%

Cc1cc(=O)c(O)c(CCl)o1
inhibition [1]: 72%
inhibition [2]: 96%

Nc1ccc(C(=O)O)c(O)c1
inhibition [1]: 60%
inhibition [2]: 55%

Cc1ccc(S(N)(=O)=O)cc1
inhibition [1]: 25%
inhibition [2]: 70%

Cn1cccc(O)c1=O
inhibition [1]: 88%
inhibition [2]: -6%

Nc1[nH]cnc2ncnc1-2
inhibition [1]: 9%
inhibition [2]: 11%

Cc1cccc(C(=O)O)c1O
inhibition [1]: 22%
inhibition [2]: 96%

O=c1cccccc1O [TROPOLONE]
inhibition [1]: -3%
IC50 [3]: 146 µM
inhibition [2]: 90%

[O-][n+]1cccc2cccc(O)c21
inhibition [1]: 66%
inhibition [2]: 29%

O=C(O)c1cccc(O)c1O
inhibition [1]: 80%
inhibition [2]: 88%

CCn1ccc(=O)c(O)c1C
inhibition [1]: 80%
inhibition [2]: 9%

O=c1ccocc1O
inhibition [1]: 81%
inhibition [2]: 38%

Cc1cc(=O)c(O)co1
inhibition [1]: 80%
inhibition [2]: 86%

Cc1cc(O)nc(O)n1
inhibition [1]: 24%
inhibition [2]: -4%

Cc1occ(O)c(=O)c1C(=O)O
inhibition [1]: 80%
inhibition [2]: 96%

O=C(O)c1nccc2ccccc12
inhibition [1]: 18%
inhibition [2]: 72%

O=C(O)c1cccc(Br)n1
inhibition [1]: 29%
inhibition [2]: 90%

O=C(O)c1cccc[n+]1[O-]
inhibition [1]: 31%
inhibition [2]: 88%

O=C(O)c1ccc(C(=O)O)nc1
inhibition [1]: 31%
inhibition [2]: 98%

O=C(O)c1ccc(F)cc1O
inhibition [1]: 31%
inhibition [2]: 97%

Cc1cc(O)nc(C)n1
inhibition [1]: 26%
inhibition [2]: -10%

Nc1cc(=O)nc(N)[nH]1
inhibition [1]: 65%
inhibition [2]: 18%

O=C(O)c1ccccc1O
inhibition [1]: 20%
inhibition [2]: 97%

Cc1nc(O)nc(O)c1C
inhibition [1]: 33%
inhibition [2]: 32%

O=C(O)c1ncccc1O
inhibition [1]: 17%
inhibition [2]: 87%

O=c1occcc1O
inhibition [1]: 77%
inhibition [2]: 77%

CCCCc1ccc(C(=O)O)nc1
inhibition [1]: 23%
inhibition [2]: 75%

Oc1ncccn1
inhibition [1]: 8%
inhibition [2]: 92%

O=C(O)c1cc(F)ccc1O
inhibition [1]: 49%
inhibition [2]: 98%

C1CNCCNCCN1
inhibition [1]: 25%
inhibition [2]: 68%

O=C(O)c1ccccn1
inhibition [1]: 16%
inhibition [2]: 74%

CC(=O)C1CCCC1=O (stereo not drawn)
inhibition [1]: 79%
inhibition [2]: 83%
